Screens from PubChem.
FN deposition inh: inhibitors of fibronectin matrix deposition, primary screen, AH1F cells, Alexa488-fibronectin fluorescence, plate reader. hit rate 0.086% among 350,000. AID 743247, 2014. inhibition, % at 12.6 µM. AH1F fibroblasts, overnight;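 active = mean inhibition across replicates of 30% or more, regardless of how many single replicates reach that level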
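test system = AH1F fibroblasts assembling fluorescent fibronectin matrix | quantity = 10000 AH1F cells per well | buffer or medium = DMEM plus 2% serum, read in PBS | doses = single dose, pinned | incubation = 1 h cell attachment, overnight exposure to compound and label | detection = fluorescence at 485 nm excitation, 525 nm emission | read-out basis = inhibition from reduced deposited-fibronectin fluorescence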
Env fusion inh: inhibitors of HIV-1 Env-driven cell-cell fusion, primary screen, HeLa-JRFL effector, CEM21 target cells, luciferase | hit rate 1.1% among 360,000 | inhibition, % at 12.3 µM;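 active = mean replicate inhibition score of at least 50 and every replicate individually at or above 50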
PGC1a acetyl inh: inhibitors of PGC1a acetylation signal, primary screen, cell-based, U2OS, AlphaScreen, inhibitor mode | AlphaScreen anti-acetyl-lysine; with virally co-expressed GCN5 acetyltransferase | inhibition, % at 15.6 µM | hit rate 0.17% among 350,000 | AID 651687, 2012;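 active = every replicate shows inhibition of at least 40%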
EWS-Fli inh: EWS/Fli-driven NR0B1 reporter inhibitors, primary screen, A673 cells, NR0B1 luciferase, luminescence, MLPCN library. viability-normalised. inhibition, % at 12.6 µM. hit rate 0.67% among 350,000. AID 651661, 2012;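 active = mean inhibition of at least 50% after viability correction, with every replicate also passing that limit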;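 note: firefly luciferase signal divided by Alamar Blue viability fluorescence both relative to DMSO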
FGF22 binding: binders of human FGF22 protein, primary screen, FGF22 synaptogenesis inhibitor project, biophysical, thermal shift, single point. Fibroblast growth factor 22 (Homo sapiens), Q9HCT0. recombinant FGF22 thermal shift, SYPRO orange fluorescence; percent of sucrose octasulfate shift, DMSO zero. activity (Tm shift, normalised), % at 9.99 µM. hit rate 1.5% among 340,000. AID 651658, 2012;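 active = mean Tm shift, scaled 0 neutral to 100 positive control, at about 1.3% or above, every replicate too, limit read from the data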
Target sequence (Q9HCT0 whole entry, looked up): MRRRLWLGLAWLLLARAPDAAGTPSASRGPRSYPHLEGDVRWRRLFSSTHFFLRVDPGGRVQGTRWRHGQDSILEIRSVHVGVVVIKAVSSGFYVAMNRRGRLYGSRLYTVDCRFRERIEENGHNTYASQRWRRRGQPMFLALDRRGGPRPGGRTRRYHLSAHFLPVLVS
PAX8 inh HTS: inhibitors of PAX8-driven TPO luciferase reporter, primary screen, RMG-I cells, single concentration | SteadyGlo, 24 h | inhibition, % at 12.6 µM | hit rate 1.2% among 360,000;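 active = mean replicate inhibition at least 60% with every replicate also reaching 60%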;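 note: luciferase light reporting Pax8 driven TPO promoter activity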
Numbers stand for hits; - = inactive; ? = inconclusive; . = not tested or not shown. Hits are enriched below; roughly 3.1% of the tested compounds scored in any of these assays.

SMILES | FN deposition inh | Env fusion inh | PGC1a acetyl inh | EWS-Fli inh | FGF22 binding | PAX8 inh HTS
CC(C)NC[C@@H]1[C@@H](c2ccc(C3=CCCCC3)cc2)[C@H](CO)N1C(=O)NC(C)C | - | . | - | - | - | -
Cc1ccc(NC(=O)C(NC2CCCc3ccccc32)c2ccccc2)c([N+](=O)[O-])c1 (stereo unspecified) | - | 86.5 | - | . | . | -
COc1ccc(C(=O)Nc2cc(C)on2)cc1[N+](=O)[O-] | - | - | . | - | 43 | -
C[C@@H]1CN([C@@H](C)CO)C(=O)c2cc(NC(=O)CCC(F)(F)F)ccc2O[C@@H](C)CCCCO[C@H]1CN(C)Cc1ccc(C(=O)O)cc1 | . | - | - | - | - | .
Cc1ccc(S(=O)(=O)N(C)C[C@@H]2OCCCC[C@H](C)Oc3ccc(NC(=O)Nc4ccc(F)cc4)cc3C(=O)N([C@H](C)CO)C[C@@H]2C)cc1 | - | - | - | - | - | 61
CCCC(=O)Oc1ccc(N(C(=O)CCC)S(=O)(=O)c2cccs2)cc1 | - | - | - | - | 43.3 | -
O=C(C[C@@H]1C=C[C@H](NS(=O)(=O)c2ccc(F)cc2)[C@H](CO)O1)NC1CCC1 | - | - | - | - | - | -
Cc1ccc(S(=O)(=O)N(C)c2ccc(C(=O)N3CCN(Cc4ccc5c(c4)OCO5)CC3)cc2)cc1 | . | 83 | - | . | . | .
CCN(CCn1cccn1)C(=O)CC1C(=O)NCCN1Cc1cc(OC)cc(OC)c1 (stereo unspecified) | - | - | . | - | 44.2 | -
COc1ccc(C)c2sc(N(CCCN(C)C)C(=O)c3ccc(S(=O)(=O)N4CCc5ccccc5C4)cc3)nc12 | - | 92 | - | 58 | - | ?
C[C@@H]1CN([C@@H](C)CO)C(=O)Cc2cc(NC(=O)Cn3cnnn3)ccc2O[C@H]1CN(C)S(=O)(=O)c1cccs1 | . | - | - | - | - | -
CC(C)(C)n1nnnc1C(c1ccc2ncccc2c1)N1CCC(O)CC1 (stereo unspecified) | - | - | - | - | 43.7 | -
CCCN1C[C@@H](C)[C@@H](OC)CN(C)C(=O)c2ccc(NC(=O)c3ccccc3)cc2OC[C@H]1C | - | . | - | - | - | .
CCOC(=O)c1c(CSc2ccccc2)n(C)c2cc(Br)c(O)c(CN(C)C)c12 | - | 67 | - | - | - | -
C[C@@H]1CN([C@H](C)CO)C(=O)Cc2cc(NS(C)(=O)=O)ccc2O[C@H]1CN(C)Cc1ccc(C(=O)O)cc1 | . | - | - | - | - | -
Cc1ccc(-c2cc3c(nn2)-c2ccccc2C3=O)cc1 | - | ? | - | 84 | - | 79
CC(=O)n1cc([C@H]2C=C(C(=O)N3CCCCCCC3)O[C@@H](OCCCCO)C2)c2ccccc21 | . | - | - | - | - | -
COc1ccc(/C=C2\C(=O)NC(=O)c3ccccc32)cc1OC | - | . | . | - | - | -
O=C(Nc1ccc(F)cc1)N[C@H]1CC[C@H](CCn2cc(-c3ccccc3F)nn2)O[C@H]1CO | - | - | - | - | - | .
O=C(C[C@@H]1C[C@@H]2c3cc(NS(=O)(=O)c4ccc(F)cc4)ccc3O[C@@H]2[C@@H](CO)O1)NCc1ccccc1F | - | - | - | - | - | -
CCN(CC)CCCn1c2c(c(SCC(=O)Nc3cc(C)cc(C)c3)nc1=O)CCC2 | - | - | . | - | - | -
O=c1nc(N/N=C/c2ccccn2)cn[nH]1 | - | - | . | - | 44 | -
CCOc1[nH]n(-c2ccccc2)c(=O)c1C=NCC(=O)OC | - | - | . | - | 43 | -
CCC(c1nc2ccccc2[nH]1)n1c(-c2ccnc(Cl)c2)nc2ccccc21 (stereo unspecified) | - | - | . | - | - | -
Cc1noc(C)c1S(=O)(=O)Nc1ccc2c(c1)CC(=O)N([C@H](C)CO)C[C@@H](C)[C@H](CN(C)Cc1ccc(C(F)(F)F)cc1)O2 | . | - | - | - | - | .
CCOc1cc(N2CCOCC2)c(OCC)cc1NC(=S)NCCCOC | - | - | - | - | 43.0 | -
